pIC50: −log10 of the molar value.
Tests used:
Hs68 = assay: Cytotoxicity against human HS68 cells at 25 to 200 uM after 48 hrs by SRB assay; assay type: cell-based; conditions: hs68, 48 h
Procedure, shortened: (§1)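 Cells exposed to each compound for 48 h; growth measured by sulforhodamine B staining. Compounds dissolved in DMSO, then diluted into growth medium. Cisplatin served as positive control. IC50 values derived from the SRB read-out.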

A549 = assay: Cytotoxicity against human A549 cells after 48 hrs by SRB assay; assay type: functional, cell-based; conditions: A549, 48 h; procedure, shortened: as §1
MDA-MB-231 = assay: Cytotoxicity against human MDA-MB-231 cells after 48 hrs by SRB assay; assay type: functional, cell-based; conditions: MDA-MB-231, 48 h; procedure, shortened: as §1

SMILES	Activity (Hs68)	pIC50 (A549)	pIC50 (MDA-MB-231)
C=C(CC[C@@H](C)[C@H]1CC[C@H]2C3=C(C(=O)C[C@]12C)[C@@]1(C)CC[C@@H](O)[C@](C)(O)[C@@H]1C[C@@H]3O)[C@@H](C)C(=O)O	Non-toxic		
C[C@@H]1[C@H](O)CC[C@]2(C)C3=C(C(=O)C[C@@H]12)[C@@H]1CC[C@H]([C@H](C)CCO)[C@@]1(C)[C@@H](O)C3=O	Non-toxic		
CC(=O)CC[C@@H](C)[C@H]1CC[C@H]2C3=C(C(=O)C[C@]12C)[C@@]1(C)CCC(=O)[C@@H](C)[C@@H]1CC3=O	Non-toxic	4.18	4.34
C/C(C=O)=C(/C)CC[C@@H](C)[C@H]1CC[C@H]2C3=C(C(=O)C[C@]12C)[C@@]1(C)CCC(=O)[C@@H](C)[C@@H]1CC3	Non-toxic		
C/C(C=O)=C(\C)CC[C@@H](C)[C@H]1CC[C@H]2C3=C(C(=O)C[C@]12C)[C@@]1(C)CCC(=O)[C@@H](C)[C@@H]1CC3	Non-toxic		
C=C(CC[C@@H](C)[C@H]1CC[C@H]2C3=C(C(=O)C[C@]12C)[C@@]1(C)CCC(=O)[C@](C)(O)[C@@H]1C[C@@H]3O)[C@H](C)C(=O)O	Non-toxic	4.10	4.23
C=C(CC[C@@H](C)[C@H]1CC[C@H]2C3=C(C(=O)C[C@]12C)[C@@]1(C)CCC(=O)[C@](C)(O)[C@@H]1C[C@@H]3O)[C@@H](C)C(=O)O	Non-toxic	4.18	4.17
C=C(CC[C@@H](C)[C@H]1CC[C@H]2C3=C(C(=O)C[C@]12C)[C@@]1(C)CCC(=O)[C@](C)(O)[C@@H]1C[C@@H]3O)[C@H](C)C(=O)OC	Non-toxic	4.14	4.11
C=C(CC[C@@H](C)[C@H]1CC[C@H]2C3=C(C(=O)C[C@]12C)[C@@]1(C)CCC(=O)[C@](C)(O)[C@@H]1C[C@@H]3O)[C@@H](C)C(=O)OC	Non-toxic	4.03	4.15
C=C(CC[C@@H](C)[C@H]1CC[C@H]2C3=C(C(=O)[C@H](O)[C@]12C)[C@@]1(C)CCC(=O)[C@@H](C)[C@@H]1CC3=O)[C@@H](C)C(=O)O	Non-toxic		
C=C(CC[C@@H](C)[C@H]1CC[C@H]2C3=C(C(=O)[C@H](O)[C@]12C)[C@@]1(C)CCC(=O)[C@@H](C)[C@@H]1CC3=O)[C@H](C)C(=O)O	Non-toxic	4.07	4.15
C=C(CC[C@@H](C)[C@H]1CC[C@H]2C3=C(C(=O)C[C@]12C)[C@@]1(C)CC[C@H](O)[C@@H](C)[C@@H]1C[C@@H]3O)[C@H](C)C(=O)O	Non-toxic		
C=C(CC[C@@H](C)[C@H]1CC[C@H]2C3=C(C(=O)C[C@]12C)[C@@]1(C)CC[C@H](O)[C@@H](C)[C@@H]1C[C@@H]3O)[C@@H](C)C(=O)O	Non-toxic		
C=C(CC[C@@H](C)[C@H]1CC[C@H]2C3=C(C(=O)[C@H](O)[C@]12C)[C@@]1(C)CC[C@@H](O)[C@@H](C)[C@@H]1CC3=O)[C@@H](C)C(=O)O	Non-toxic	4.66	4.63
C=C(CC[C@@H](C)[C@H]1CC[C@H]2C3=C(C(=O)[C@H](O)[C@]12C)[C@@]1(C)CC[C@@H](O)[C@@H](C)[C@@H]1CC3=O)[C@H](C)C(=O)O	Non-toxic	4.48	4.41
C=C(CC[C@@H](C)[C@H]1CC[C@H]2C3=C(C(=O)C[C@]12C)[C@@]1(C)CCC(=O)[C@@H](C)[C@@H]1CC3=O)[C@@H](C)C(=O)O	Non-toxic	4.38	4.48
C=C(CC[C@@H](C)[C@H]1CC[C@H]2C3=C(C(=O)C[C@]12C)[C@@]1(C)CCC(=O)[C@@H](C)[C@@H]1C[C@@H]3O)[C@H](C)C(=O)O	Non-toxic	4.12	4.13
C=C(CC[C@@H](C)[C@H]1CC[C@H]2C3=C(C(=O)C[C@]12C)[C@@]1(C)CCC(=O)[C@@H](C)[C@@H]1C[C@@H]3O)[C@@H](C)C(=O)O	Non-toxic	4.48	4.60
C=C(CC[C@@H](C)[C@H]1CC[C@H]2C3=C(C(=O)C[C@]12C)[C@@]1(C)CC[C@@H](O)[C@](C)(O)[C@@H]1C[C@@H]3O)[C@H](C)C(=O)O	Non-toxic		
C=C(CC[C@@H](C)[C@H]1CC=C2C3=C(C(=O)C[C@@]21C)[C@@]1(C)CCC(=O)[C@@H](C)[C@@H]1C[C@@H]3O)C(C)C(=O)O (some centres not stated)	Non-toxic	4.39	4.50
C=C(CC[C@@H](C(=O)O)[C@H]1C[C@H](O)[C@@]2(C)C3=CC[C@H]4C(C)(C)[C@@H](O)CC[C@]4(C)C3=CC[C@]12C)C(C)C	Non-toxic		
C=C(CC[C@@H](C(=O)O)[C@H]1C[C@H](O)[C@@]2(C)C3=CC[C@H]4C(C)(C)C(=O)CC[C@]4(C)C3=CC[C@]12C)C(C)C	Non-toxic		
C=C(CC[C@@H](C(=O)O)[C@H]1C[C@H](OC(C)=O)[C@@]2(C)C3=CC[C@H]4C(C)(C)[C@@H](O)CC[C@]4(C)C3=CC[C@]12C)C(C)C	Non-toxic		
C=C(CC[C@@H](C)[C@H]1CC[C@H]2C3=C(C(=O)C[C@]12C)[C@@]1(C)CCC(=O)[C@@H](C)[C@@H]1CC3)C(C)C(=O)O (some centres not stated) [ANTCIN A]	Non-toxic	4.40	4.53
C=C(CC[C@@H](C)[C@H]1CC[C@H]2C3=C(C(=O)C[C@]12C)[C@@]1(C)CCC(=O)[C@@H](C)[C@@H]1CC3=O)[C@H](C)C(=O)O [ANTCIN B]	Non-toxic	4.24	4.36
C=C(CC[C@@H](C)[C@H]1CC[C@H]2C3=C(C(=O)[C@H](O)[C@]12C)[C@@]1(C)CC[C@@H](O)[C@@H](C)[C@@H]1C[C@@H]3O)C(C)C(=O)O (some centres not stated) [CAMPHORATIN A]	Non-toxic	4.04	4.03
C=C(CC[C@@H](C)[C@H]1CC[C@H]2C3=C(C(=O)C[C@]12C)[C@@]1(C)CC[C@@H](O)[C@](C)(O)[C@@H]1CC3=O)C(C)C(=O)O (some centres not stated) [CAMPHORATIN C]	Non-toxic	4.31	4.20
C=C(CC[C@@H](C(=O)O)[C@H]1CC[C@@]2(C)C3=CC[C@H]4C(C)(C)[C@@H](O)CC[C@]4(C)C3=CC[C@]12C)C(C)C [DEHYDROEBURICOIC ACID]	Non-toxic		
C=C(CC[C@@H](C(=O)O)[C@H]1CC[C@@]2(C)C3=C(CC[C@]12C)[C@@]1(C)CC[C@H](O)C(C)(C)[C@@H]1CC3)C(C)C [EBURICOIC ACID]	Non-toxic		
C=C(CC[C@@H](C(=O)O)[C@H]1C[C@H](O)[C@@]2(C)C3=C(CC[C@]12C)[C@@]1(C)CC[C@H](O)C(C)(C)[C@@H]1CC3)C(C)C [SULFURENIC ACID]	Non-toxic		

Source: ChEMBL document CHEMBL3102740, “Antcamphins A-L, ergostanoids from Antrodia camphorata” (J Nat Prod, 2014)
